How the values were obtained:
Assay type in all cases: cell-based
[1] = molecular target: T1, Peroxisome proliferator-activated receptor gamma coactivator 1-alpha (Homo sapiens) (UniProt Q9UBK2); assay: Activation of PGC1alpha transcriptional activity (unknown origin) expressed in HEK293 cells at 10 uM after overnight incubation by luciferase reporter gene assay relative to control
T1 sequence (whole entry): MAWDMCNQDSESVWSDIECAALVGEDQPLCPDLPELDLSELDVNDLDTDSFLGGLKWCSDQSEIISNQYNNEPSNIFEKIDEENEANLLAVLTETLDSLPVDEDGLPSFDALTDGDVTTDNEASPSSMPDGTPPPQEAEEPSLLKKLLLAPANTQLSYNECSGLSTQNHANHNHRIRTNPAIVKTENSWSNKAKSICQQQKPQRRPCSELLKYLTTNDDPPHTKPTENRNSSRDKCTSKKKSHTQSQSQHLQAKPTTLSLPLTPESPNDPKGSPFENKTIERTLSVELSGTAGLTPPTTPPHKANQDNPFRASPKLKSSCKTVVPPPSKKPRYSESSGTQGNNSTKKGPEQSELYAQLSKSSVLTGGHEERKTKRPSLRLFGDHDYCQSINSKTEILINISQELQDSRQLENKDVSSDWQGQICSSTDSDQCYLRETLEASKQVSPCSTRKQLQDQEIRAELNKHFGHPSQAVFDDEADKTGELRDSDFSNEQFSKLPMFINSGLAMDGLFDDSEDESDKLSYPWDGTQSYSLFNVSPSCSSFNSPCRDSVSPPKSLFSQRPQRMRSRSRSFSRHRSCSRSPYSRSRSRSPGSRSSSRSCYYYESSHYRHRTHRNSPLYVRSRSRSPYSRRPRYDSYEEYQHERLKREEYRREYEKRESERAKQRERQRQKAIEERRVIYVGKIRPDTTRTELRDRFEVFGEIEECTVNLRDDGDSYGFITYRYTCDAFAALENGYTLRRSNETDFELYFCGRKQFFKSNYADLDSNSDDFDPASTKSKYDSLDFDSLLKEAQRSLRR
Procedure, shortened: (§1)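 HEK293 cells stably carrying a luciferase reporter driven by the PGC-1α promoter, grown in high-glucose DMEM with 10% FBS, penicillin and streptomycin at 37 °C in 5% CO2. About 2800 cells per well; after 24 h, compound added at final 10 or 20 μM, or forskolin 5 μM or dexamethasone 100 nM, with equal DMSO as blank. Incubated overnight, then luciferase substrate added and luminescence read. Values normalized to DMSO (100%), mean ± SEM, Student's t test.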

[2] = molecular target: T1, Peroxisome proliferator-activated receptor gamma coactivator 1-alpha (Homo sapiens); assay: Activation of PGC1alpha transcriptional activity (unknown origin) expressed in HEK293 cells at 20 uM after overnight incubation by luciferase reporter gene assay relative to control; procedure, shortened: as §1
[3] = molecular target: T1, Peroxisome proliferator-activated receptor gamma coactivator 1-alpha (Homo sapiens); assay: Activation of PGC1alpha transcriptional activity (unknown origin) expressed in HEK293 cells at 5 uM after 24 hrs by luciferase reporter gene assay relative to control
[4] = molecular target: T1, Peroxisome proliferator-activated receptor gamma coactivator 1-alpha (Homo sapiens); assay: Activation of PGC1alpha transcriptional activity (unknown origin) expressed in HEK293 cells at 5 uM after overnight incubation by luciferase reporter gene assay relative to control; procedure, shortened: as §1
[5] = molecular target: T1, Peroxisome proliferator-activated receptor gamma coactivator 1-alpha (Homo sapiens); assay: Activation of PGC1alpha transcriptional activity (unknown origin) expressed in HEK293 cells at 100 nM after 24 hrs by luciferase reporter gene assay relative to control; procedure, shortened: as §1
[6] = molecular target: T1, Peroxisome proliferator-activated receptor gamma coactivator 1-alpha (Homo sapiens); assay: Activation of PGC1alpha transcriptional activity (unknown origin) expressed in HEK293 cells at 100 nM after overnight incubation by luciferase reporter gene assay relative to control; procedure, shortened: as §1

SMILES	Activity [1] [%]	Activity [2] [%]	other results
C[C@H](CC[C@@H](O[C@@H]1O[C@H](CO)[C@@H](O)[C@H](O)[C@H]1O[C@@H]1O[C@H](CO)[C@@H](O)[C@H](O)[C@H]1O)C(C)(C)O)[C@H]1CC[C@@]2(C)[C@@H]3C(=O)C=C4[C@@H](CC[C@H](O[C@@H]5O[C@H](CO)[C@@H](O)[C@H](O)[C@H]5O)C4(C)C)[C@]3(C)[C@H](O)C[C@]12C	97.8	122	
C=C[C@@]1(C)CC(=O)[C@]2(O)[C@@]3(C)[C@@H](O)CCC(C)(C)[C@@H]3[C@H](O)[C@H](OC(C)=O)[C@@]2(C)O1			fold change (FC) [3]: 1.4; Activity [4]: 145%
C[C@H](CC[C@@H](O[C@@H]1O[C@H](CO)[C@@H](O)[C@H](O)[C@H]1O[C@@H]1O[C@H](CO)[C@@H](O)[C@H](O)[C@H]1O)C(C)(C)O)[C@H]1CC[C@@]2(C)[C@@H]3CC=C4[C@@H](CC[C@H](O[C@@H]5O[C@H](CO[C@@H]6O[C@H](CO)[C@@H](O)[C@H](O)[C@H]6O)[C@@H](O)[C@H](O)[C@H]5O)C4(C)C)[C@]3(C)C(=O)C[C@]12C	129	132	
C[C@H](CC[C@@H](O[C@@H]1O[C@H](CO)[C@@H](O)[C@H](O)[C@H]1O[C@@H]1O[C@H](CO)[C@@H](O)[C@H](O)[C@H]1O)C(C)(C)O)[C@H]1CC[C@@]2(C)[C@@H]3CC=C4[C@@H](CC[C@H](O[C@@H]5O[C@H](CO)[C@@H](O)[C@H](O)[C@H]5O)C4(C)C)[C@]3(C)C(=O)C[C@]12C	107	123	
C[C@H](CC[C@@H](O[C@@H]1O[C@H](CO)[C@@H](O)[C@H](O)[C@H]1O[C@@H]1O[C@H](CO)[C@@H](O)[C@H](O)[C@H]1O)C(C)(C)O)[C@H]1CC[C@@]2(C)[C@@H]3C(=O)C=C4[C@@H](CC[C@H](O[C@@H]5O[C@H](CO[C@@H]6O[C@H](CO)[C@@H](O)[C@H](O)[C@H]6O)[C@@H](O)[C@H](O)[C@H]5O)C4(C)C)[C@]3(C)[C@H](O)C[C@]12C	105	126	
C[C@@H]1C[C@H]2[C@@H]3CCC4=CC(=O)C=C[C@]4(C)[C@@]3(F)[C@@H](O)C[C@]2(C)[C@@]1(O)C(=O)CO			fold change (FC) [5]: 1.7; Activity [6]: 172%

From ChEMBL document CHEMBL4118042, “Cucurbitane Glucosides from the Crude Extract of Siraitia grosvenorii with Moderate Effects on PGC-1α Promoter Activity” (J Nat Prod, 2017)
